Laboratory results published in ChEMBL document CHEMBL3351566, “Blood schizontocidal and gametocytocidal activity of 3-hydroxy-N'-arylidenepropanehydrazonamides: a new class of antiplasmodial compounds” (J Med Chem, 2014).

Experiments:
[1] = tested on: Plasmodium falciparum; assay: Antiplasmodial activity against Plasmodium falciparum 3D7 asexual blood stages after 3 days by HRP2 detection based ELISA method; assay type: functional, organism-based; settings: 3D7, 72 h
Outline: (§1)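 HRP2-based growth inhibition of P. falciparum asexual blood stages, 3D7 (chloroquine-sensitive) or Dd2 (multidrug-resistant). IC50 from 12 serial dilutions. Mean of at least two independent experiments, each run in duplicate.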

[2] = tested on: L6; assay: Cytotoxicity against rat L6 cells after 72 hrs by alamar blue assay; assay type: cell-based; settings: L6, 72 h
[3] = tested on: Plasmodium falciparum; assay: Antiplasmodial activity against Plasmodium falciparum Dd2 asexual blood stages after 3 days by HRP2 detection based ELISA method; assay type: functional, organism-based; settings: Dd2, 72 h; outline: as §1
[4] = Selectivity index, ratio of IC50 for rat L6 cells to IC50 for Plasmodium falciparum 3D7 asexual blood stages; assay type: toxicity, cell-based; settings: read-out: Ratio IC50
Outline: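 Selectivity index calculated as L6 cytotoxicity IC50 divided by P. falciparum 3D7 IC50, using unrounded cytotoxicity values.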

[5] = tested on: Plasmodium falciparum; assay: Gametocytocidal activity against transgenic Plasmodium falciparum NF54-pfs16-GFP late stage gametocytes after 72 hrs by mitotracker red CM-H2XRos dye based confocal imaging assay; assay type: functional, organism-based; settings: NF54, 72 h
Outline: (§2)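 Late-stage gametocytes stained with MitoTracker Red, imaged, and scored by viable elongated MTR-positive morphology. % inhibition set relative to a puromycin 100% inhibition control. Compounds in 4% DMSO, top concentration 120 or 40 μM. IC50 from 21 serial dilutions. Mean of two independent experiments, each in duplicate.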

[6] = Plasma concentration in Plasmodium berghei infected mouse at 50 mg/kg, po dosed once daily for 4 days on 4, 24, 48 and 72 hrs post infection and measured 4 hrs post dose by HPLC-MS/MS method; assay type: ADME, organism-based; design: dose 50 mg/kg, route oral
Outline: (§3)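 P. berghei-infected mice (n = 3 per group) given oral doses in 70/30 Tween 80/ethanol diluted 10× with water, at 4, 24, 48 and 72 h postinfection. Plasma drug levels (ng/mL) measured at 1, 4 and 24 h after oral treatment.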

[7] = tested on: Plasmodium berghei; assay: Antiplasmodial activity against Plasmodium berghei infected in mouse assessed as reduction in parasitemia level at 50 mg/kg, po dosed once daily for 4 days on 4, 24, 48 and 72 hrs post infection and measured on day 4; assay type: functional
Outline: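 Peters 4-day test in P. berghei-infected mice, n = 3 per group. 50 mg/kg given orally once daily at 4, 24, 48 and 72 h postinfection. Dosed as a solution or suspension in 70/30 Tween 80/ethanol diluted 10× with water. Parasitemia read from blood taken on day 4 (96 h postinfection), expressed as % reduction versus an infected untreated control.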

[8] = Plasma concentration in Plasmodium berghei infected mouse at 50 mg/kg, po dosed once daily for 4 days on 4, 24, 48 and 72 hrs post infection and measured 24 hrs post dose by HPLC-MS/MS method; assay type: ADME, organism-based; design: dose 50 mg/kg, route oral; outline: as §3
[9] = Plasma concentration in Plasmodium berghei infected mouse at 50 mg/kg, po dosed once daily for 4 days on 4, 24, 48 and 72 hrs post infection and measured 1 hr post dose by HPLC-MS/MS method; assay type: ADME, organism-based; design: dose 50 mg/kg, route oral; outline: as §3
[10] = tested on: Plasmodium berghei; assay: Antiplasmodial activity against Plasmodium berghei infected in mouse assessed as […] in mouse survival at 50 mg/kg, po dosed once daily for 4 days on 4, 24, 48 and 72 hrs post infection and measured on day 4 (reference value: 4 days); assay type: functional
Outline: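 Standard Peters 4-day test in P. berghei-infected mice (n = 3 per group), dosed orally at 4, 24, 48 and 72 h post-infection. Compound was dissolved or suspended in 70/30 Tween 80/ethanol and diluted 10× with water. Blood for parasitemia was taken on day 4 (96 h). Survival was given as mean days, with parasite-free at day 30 taken as cure. Untreated infected controls were euthanized on day 4.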

[11] = tested on: Plasmodium falciparum; assay: Gametocytocidal activity against transgenic Plasmodium falciparum NF54-pfs16-GFP late stage gametocytes at 40 uM after 72 hrs by mitotracker red CM-H2XRos dye based confocal imaging assay; assay type: functional; settings: NF54, 72 h; outline: as §2
[12] = tested on: Plasmodium falciparum; assay: Gametocytocidal activity against transgenic Plasmodium falciparum NF54-pfs16-GFP late stage gametocytes at 120 uM after 72 hrs by mitotracker red CM-H2XRos dye based confocal imaging assay; assay type: functional; settings: NF54, 72 h; outline: as §2
[13] = tested on: Mus musculus; assay: Toxicity in Plasmodium berghei infected mouse assessed as changes in general behaviors at 50 mg/kg, po dosed once daily for 4 days on 4, 24, 48 and 72 hrs post infection; assay type: organism-based; design: dose 50 mg/kg, route oral; settings: in vivo
Outline: (§4)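 P. berghei-infected mice (n = 3 per group) received four oral doses at 4, 24, 48 and 72 h post-infection. Vehicle was 70/30 Tween 80/ethanol diluted 10× with water. Mice were watched for acute toxicity signs: death, changes in general behaviour, and changes in physiological activities.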

[14] = tested on: Mus musculus; assay: Toxicity in Plasmodium berghei infected mouse assessed as mouse mortality level at 50 mg/kg, po dosed once daily for 4 days on 4, 24, 48 and 72 hrs post infection; assay type: organism-based; design: dose 50 mg/kg, route oral; settings: in vivo; outline: as §4
[15] = tested on: Mus musculus; assay: Toxicity in Plasmodium berghei infected mouse assessed as changes in physiological activities at 50 mg/kg, po dosed once daily for 4 days on 4, 24, 48 and 72 hrs post infection; assay type: organism-based; design: dose 50 mg/kg, route oral; settings: in vivo; outline: as §4

IC50 [1]	IC50 [3]	SMILES	IC50 [2]	selectivity ratio [4]	further results
1100 nM	1300 nM	CCOc1cc(/C=N/N=C(\N)CC(O)c2ccc3ccccc3c2)ccc1O (stereo not drawn)	78000 nM	71	–
380 nM	620 nM	COc1ccc(/C=N/N=C(\N)CC(O)c2ccc3ccccc3c2)cc1 (stereo not drawn)	69000 nM	182	–
4000 nM	> 10000 nM	N/C(CC(O)c1ccc2ccccc2c1)=N\N=C\c1ccc(F)cc1F (stereo not drawn)	93000 nM	23	–
83 nM	210 nM	COc1ccc(/C=N/N=C(\N)CC(O)c2cccc3ccccc23)cc1 (stereo not drawn)	6300 nM	76	–
2000 nM	2500 nM	N/C(CC(O)c1ccc2ccccc2c1)=N\N=C\c1ccc(F)cc1 (stereo not drawn)	> 298000 nM	> 149	inhibition at 40 µM [11]: 25%
> 10000 nM	> 10000 nM	N/C(CC(O)c1ccc2ccccc2c1)=N\N=C\c1ccco1 (stereo not drawn)	–	–	–
> 10000 nM	> 10000 nM	N/C(CC(O)c1ccc2ccccc2c1)=N\N=C\c1cccnc1 (stereo not drawn)	–	–	–
540 nM	380 nM	Cc1ccc(/C=N/N=C(\N)CC(O)c2ccc3ccccc3c2)cc1 (stereo not drawn)	103000 nM	190	–
1900 nM	700 nM	N/C(CC(O)c1ccc2ccccc2c1)=N\N=C\c1ccc(Cl)c(Cl)c1 (stereo not drawn)	100000 nM	52	–
> 10000 nM	> 10000 nM	N/C(CC(O)c1ccc2ccccc2c1)=N\N=C\c1ccc(C(F)(F)F)cc1 (stereo not drawn)	–	–	–

Further lines, the compound ahead of its results:

SMILES	IC50 [1]	IC50 [3]	IC50 [2]	selectivity ratio [4]	further results
C/C(=N\N=C(/N)CC(O)c1cccc2ccccc12)c1ccc(F)cc1 (stereo not drawn)	400 nM	740 nM	34000 nM	86	–
C[C@H]1[C@H](OC(=O)CCC(=O)O)O[C@@H]2O[C@@]3(C)CC[C@H]4[C@H](C)CC[C@@H]1[C@@]24OO3 [ARTESUNATE]	–	2 nM	24000 nM	–	IC50 [5]: 44 nM
N/C(CC(O)c1cccc2ccccc12)=N\N=C\c1ccc(F)cc1F (stereo not drawn)	190 nM	190 nM	4200 nM	22	–
N/C(CC(O)c1cc2ccccc2c2ccccc12)=N\N=C\c1ccccc1 (stereo not drawn)	16 nM	28 nM	6100 nM	383	IC50 [5]: 180 nM
O[C@@H](c1cc(C(F)(F)F)nc2c(C(F)(F)F)cccc12)[C@H]1CCCCN1 (relative stereo) [(S,R)-MEFLOQUINE]	–	–	4500 nM	–	IC50 [5]: 100 nM
N/C(CC(O)c1cccc2ccccc12)=N\N=C\c1cccnc1 (stereo not drawn)	2700 nM	1100 nM	22000 nM	8	–
CCC/C(=N\N=C(/N)CC(O)c1cccc2ccccc12)c1ccccc1 (stereo not drawn)	240 nM	610 nM	29000 nM	120	–
N/C(CC(O)c1cccc2ccccc12)=N\N=C\c1ccc(C(F)(F)F)cc1 (stereo not drawn)	110 nM	300 nM	26000 nM	234	–
N/C(CC(O)c1cccc2ccccc12)=N\N=C\c1ccc(F)cc1 (stereo not drawn)	60 nM	200 nM	19000 nM	321	concentration at 4 h [6]: 145 ng/mL; inhibition in vivo at 50 mg/kg [7]: 40%; concentration at 24 h [8]: < 5 ng/mL; concentration at 1 h [9]: 316 ng/mL; MSD [10]: 6.7 days; IC50 [5]: 780 nM
Cc1ccc(/C=N/N=C(\N)CC(O)c2cccc3ccccc23)cc1 (stereo not drawn)	190 nM	62 nM	6800 nM	36	–
N/C(CC(O)c1cccc2ccccc12)=N\N=C\c1ccccc1 (stereo not drawn)	100 nM	240 nM	17000 nM	170	–
CCOc1cc(/C=N/N=C(\N)CC(O)c2cccc3ccccc23)ccc1O (stereo not drawn)	250 nM	450 nM	4200 nM	17	–
N/C(CC(O)c1cccc2ccccc12)=N\N=C\c1ccc(Cl)c(Cl)c1 (stereo not drawn)	250 nM	190 nM	16000 nM	63	–
N/C(=N\N=C\c1ccccc1)C(O)c1cccc2ccccc12 (stereo not drawn)	3000 nM	3900 nM	300000 nM	100	–
N/C(=N\N=C\c1ccccc1)C(O)c1ccc2ccccc2c1 (stereo not drawn)	> 10000 nM	> 10000 nM	–	–	–
N/C(CC(O)c1cccc2ccccc12)=N\N=C\c1cccc(Br)c1 (stereo not drawn)	91 nM	94 nM	3900 nM	43	–
N/C(CC(O)c1cccc2ccccc12)=N\N=C\c1ccc(F)c(F)c1 (stereo not drawn)	180 nM	550 nM	17000 nM	95	–
CCN(CC)CCCC(C)Nc1ccnc2cc(Cl)ccc12 (stereo not drawn) [CHLOROQUINE]	–	–	78000 nM	–	inhibition at 120 µM [12]: 44%
N/C(CC(O)c1cc2ccccc2c2ccccc12)=N\N=C\c1ccc(F)cc1 (stereo not drawn)	8.3 nM	11 nM	16000 nM	1890	concentration at 4 h [6]: 3100 ng/mL; Activity [13]: Non-toxic; inhibition in vivo at 50 mg/kg [7]: 99.6%; concentration at 24 h [8]: 86.1 ng/mL; concentration at 1 h [9]: 4690 ng/mL; MSD [10]: 10 days; IC50 [5]: 370 nM; Activity [14]: Non-toxic; Activity [15]: Non-toxic
COc1cc([C@@H]2c3cc4c(cc3[C@H](O)[C@H]3COC(=O)[C@H]23)OCO4)cc(OC)c1OC [PODOFILOX]	9200 nM	8300 nM	9.7 nM	0.0016	–
N/C(CC(O)c1cccc2ccccc12)=N\N=C\c1ccco1 (stereo not drawn)	510 nM	380 nM	145000 nM	284	–
